# Experimental data as given in ChEMBL document CHEMBL4138258 (ACS Med Chem Lett, 2017).
# Activity calls are given as the source filed them.
# What was measured:
# [1] = system: Rattus norvegicus; test: Analgesic activity in Sprague-Dawley rat MIA-induced osteoarthritic pain model assessed as increase in paw withdrawal threshold at 3 mg/kg, ip by von Frey filaments assay; assay type: functional, organism-based
# Outline: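 Rat MIA osteoarthritis pain model, with analgesia read as von Frey paw withdrawal threshold. In blocking runs, 3 mg/kg IP agonist was combined with the CB2 antagonist AR401733 (10 mg/kg PO) or the CB1 antagonist rimonabant (10 mg/kg PO).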
# [2] = system: Rattus norvegicus; test: Toxicity in Sprague-Dawley rat MIA-induced osteoarthritic pain model assessed as induction of tachyphylaxis at 10 mg/kg, ip administered twice daily for 5 days measured 1 hr post dose at 1 day interval for 5 days during compound dosing; assay type: organism-based; conditions: in vivo
# Outline: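 MIA-treated rats were dosed IP twice daily for 5 days. Reversal of hypersensitivity was measured by von Frey paw withdrawal threshold 1 h after the morning dose on days 1, 3 and 5. Morphine was given on the same regimen for comparison.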
# [3] = molecular target: Cannabinoid receptor 2 (Homo sapiens, UniProt P34972); test: Agonist activity at recombinant human CB2 receptor expressed in HEK293 cells assessed as increase in beta arrestin recruitment measured after 2 to 3 hrs by PathHunter assay relative to CP55940; assay type: functional, cell-based
# Cannabinoid receptor 2 (Homo sapiens, UniProt P34972), sequence (P34972 whole entry): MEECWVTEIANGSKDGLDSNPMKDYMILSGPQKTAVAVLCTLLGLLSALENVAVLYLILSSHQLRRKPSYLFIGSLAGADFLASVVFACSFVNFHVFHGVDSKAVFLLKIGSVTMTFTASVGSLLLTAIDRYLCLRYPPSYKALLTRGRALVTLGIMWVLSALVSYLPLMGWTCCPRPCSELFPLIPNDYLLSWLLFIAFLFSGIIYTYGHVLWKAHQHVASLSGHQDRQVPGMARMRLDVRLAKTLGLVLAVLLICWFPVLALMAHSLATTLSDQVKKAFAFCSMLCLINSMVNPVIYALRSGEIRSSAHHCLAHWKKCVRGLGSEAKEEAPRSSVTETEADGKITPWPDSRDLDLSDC
# [4] = molecular target: T1, Cannabinoid receptor 2 (Rattus norvegicus, UniProt Q9QZN9); test: Agonist activity at recombinant rat CB2 receptor expressed in HEK293 cells assessed as increase in beta arrestin recruitment measured after 2 to 3 hrs by PathHunter assay; assay type: functional, cell-based
# T1 sequence (Q9QZN9 whole entry): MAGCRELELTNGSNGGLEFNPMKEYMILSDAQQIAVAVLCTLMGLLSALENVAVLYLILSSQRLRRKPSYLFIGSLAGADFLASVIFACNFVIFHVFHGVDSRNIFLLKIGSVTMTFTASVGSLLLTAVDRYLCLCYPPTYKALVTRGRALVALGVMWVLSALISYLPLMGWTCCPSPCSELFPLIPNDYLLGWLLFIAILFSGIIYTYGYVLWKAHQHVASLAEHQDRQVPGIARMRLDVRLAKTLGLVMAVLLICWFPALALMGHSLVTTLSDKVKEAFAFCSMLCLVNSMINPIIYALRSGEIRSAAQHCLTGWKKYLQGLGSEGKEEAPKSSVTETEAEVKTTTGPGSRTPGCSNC
# [5] = molecular target: T2, Cannabinoid receptor 2 (Rattus norvegicus) (UniProt Q9QZN9); test: Agonist activity at recombinant rat CB2 receptor expressed in HEK293 cells assessed as increase in beta arrestin recruitment measured after 2 to 3 hrs by PathHunter assay relative to CP55940; assay type: functional, cell-based
# T2 sequence (whole entry): T1 sequence (Q9QZN9 whole entry)
# Outline: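 Beta-arrestin recruitment EC50 is the mean of three or more independent experiments (logSD < 0.4). Intrinsic activity (Emax) is expressed relative to CP-55,940 set at 100.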
# [6] = molecular target: Cannabinoid receptor 1 (Rattus norvegicus, UniProt P20272); test: Agonist activity at recombinant rat CB1 receptor expressed in HEK293 cells assessed as increase in beta arrestin recruitment measured after 2 to 3 hrs by PathHunter assay; assay type: functional, cell-based
# Cannabinoid receptor 1, sequence (P20272 whole entry): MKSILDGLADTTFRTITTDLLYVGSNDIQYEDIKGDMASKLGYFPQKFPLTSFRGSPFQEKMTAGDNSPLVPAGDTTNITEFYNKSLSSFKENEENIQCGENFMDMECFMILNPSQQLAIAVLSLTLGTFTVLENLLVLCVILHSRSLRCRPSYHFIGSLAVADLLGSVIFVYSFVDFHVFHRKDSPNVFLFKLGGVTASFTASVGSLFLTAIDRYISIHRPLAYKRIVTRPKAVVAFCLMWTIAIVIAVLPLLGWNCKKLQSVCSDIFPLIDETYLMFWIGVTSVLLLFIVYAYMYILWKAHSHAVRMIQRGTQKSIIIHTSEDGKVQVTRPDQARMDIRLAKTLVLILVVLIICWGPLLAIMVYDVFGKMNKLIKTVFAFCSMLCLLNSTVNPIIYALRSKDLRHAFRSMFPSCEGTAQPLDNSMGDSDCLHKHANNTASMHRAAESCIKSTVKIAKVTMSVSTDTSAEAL
# [7] = molecular target: T2, Cannabinoid receptor 2 (Rattus norvegicus); test: Induction of recombinant HA-tagged rat CB2 receptor internalization expressed in CHOK1 cells at 10 uM measured after 1 hr by time-resolved flow cytometry relative to CP55940; assay type: functional, cell-based
# [8] = Half life in human liver microsomes; assay type: ADME, microsome
# [9] = Half life in rat liver microsomes; assay type: ADME, microsome
# [10] = Half life in mouse liver microsomes; assay type: ADME, microsome
# [11] = Ratio of drug level in brain to plasma in Sprague-Dawley rat at 3 mg/kg, po measured after 2 hrs; assay type: ADME, organism-based; conditions: brain and plasma, read-out: BPR
# [12] = Protein binding in mouse plasma assessed as unbound fraction; assay type: ADME, cell-free
# [13] = Protein binding in rat plasma assessed as unbound fraction; assay type: ADME, cell-free
# [14] = Protein binding in dog plasma assessed as unbound fraction; assay type: ADME, cell-free, Canis lupus familiaris
# [15] = Protein binding in monkey plasma assessed as unbound fraction; assay type: ADME, cell-free, Macaca mulatta; conditions: rhesus monkey
# [16] = Protein binding in human plasma assessed as unbound fraction; assay type: ADME, cell-free
# [17] = system: Rattus norvegicus; test: Analgesic activity in po dosed Sprague-Dawley rat MIA-induced osteoarthritic pain model assessed as increase in paw withdrawal threshold after 1 hr by von Frey filaments assay; assay type: functional
# Outline: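 Von Frey paw withdrawal thresholds were read 1 h post-dose to assess late-phase hypersensitivity. ED50 was derived from the dose-response.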
# [18] = system: Rattus norvegicus; test: Inhibition of paw withdrawal threshold in Sprague-Dawley rat MIA-induced osteoarthritic pain model at 10 mg/kg, po measured up to 4 hrs; assay type: organism-based; conditions: in vivo
# [19] = system: Rattus norvegicus; test: Analgesic activity in Sprague-Dawley rat MIA-induced osteoarthritic pain model assessed as increase in paw withdrawal threshold at 3 mg/kg, po after 1 hr in presence of CB2 inverse agonist AR401733 by von Frey filaments assay; assay type: functional, organism-based
# [20] = system: Rattus norvegicus; test: Analgesic activity in Sprague-Dawley rat MIA-induced osteoarthritic pain model assessed as increase in paw withdrawal threshold at 3 mg/kg, po after 1 hr in presence of CB2 antagonist […] by von Frey filaments assay; assay type: functional, organism-based
# [21] = system: Rattus norvegicus; test: Analgesic activity in Sprague-Dawley rat MIA-induced osteoarthritic pain model assessed as increase in paw withdrawal threshold at 3 mg/kg, po after 1 hr in presence of CB2 antagonist SR144528 by von Frey filaments assay; assay type: functional, organism-based
# [22] = system: Rattus norvegicus; test: Analgesic activity in Sprague-Dawley rat MIA-induced osteoarthritic pain model assessed as increase in paw withdrawal threshold at 3 mg/kg, po after 1 hr in presence of CB1 antagonist rimonabant by von Frey filaments assay; assay type: functional, organism-based
# [23] = system: Rattus norvegicus; test: Analgesic activity in Sprague-Dawley rat MIA-induced osteoarthritic pain model assessed as increase in paw withdrawal threshold at 3 mg/kg, ip administered twice daily for 5 days measured 1 hr post dose at 1 day interval for 5 days during compound dosing; assay type: functional, organism-based
# Outline: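 Rats with MIA-induced late-phase hypersensitivity were dosed IP twice daily for 5 days. Von Frey paw withdrawal thresholds were measured 1 h after the morning dose on days 1, 3 and 5.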
# [24] = Aqueous solubility of the compound at pH 2 to 7 using solid samples; assay type: physicochemical; conditions: aqueous solution
# [25] = molecular target: T3, Cytochrome P450 1A2 (Homo sapiens, UniProt P05177); test: Inhibition of CYP1A2 (unknown origin); assay type: ADME
# T3 sequence (P05177 whole entry): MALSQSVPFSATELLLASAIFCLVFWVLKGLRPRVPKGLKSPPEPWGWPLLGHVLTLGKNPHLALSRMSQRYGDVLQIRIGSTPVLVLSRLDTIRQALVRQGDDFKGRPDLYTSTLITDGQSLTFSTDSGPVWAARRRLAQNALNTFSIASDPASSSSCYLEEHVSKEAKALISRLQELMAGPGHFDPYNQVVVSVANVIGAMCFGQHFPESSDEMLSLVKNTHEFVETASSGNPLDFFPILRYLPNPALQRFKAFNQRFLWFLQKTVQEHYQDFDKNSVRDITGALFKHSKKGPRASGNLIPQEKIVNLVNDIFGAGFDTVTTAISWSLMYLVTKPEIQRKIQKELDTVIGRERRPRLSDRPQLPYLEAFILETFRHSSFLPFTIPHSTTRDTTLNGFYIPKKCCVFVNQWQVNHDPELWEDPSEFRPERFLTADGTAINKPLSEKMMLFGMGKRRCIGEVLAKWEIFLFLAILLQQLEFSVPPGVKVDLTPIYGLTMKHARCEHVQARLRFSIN
# [26] = molecular target: Cytochrome P450 2C9 (Homo sapiens, UniProt P11712); test: Inhibition of CYP2C9 (unknown origin); assay type: ADME
# Cytochrome P450 2C9, sequence (P11712 whole entry): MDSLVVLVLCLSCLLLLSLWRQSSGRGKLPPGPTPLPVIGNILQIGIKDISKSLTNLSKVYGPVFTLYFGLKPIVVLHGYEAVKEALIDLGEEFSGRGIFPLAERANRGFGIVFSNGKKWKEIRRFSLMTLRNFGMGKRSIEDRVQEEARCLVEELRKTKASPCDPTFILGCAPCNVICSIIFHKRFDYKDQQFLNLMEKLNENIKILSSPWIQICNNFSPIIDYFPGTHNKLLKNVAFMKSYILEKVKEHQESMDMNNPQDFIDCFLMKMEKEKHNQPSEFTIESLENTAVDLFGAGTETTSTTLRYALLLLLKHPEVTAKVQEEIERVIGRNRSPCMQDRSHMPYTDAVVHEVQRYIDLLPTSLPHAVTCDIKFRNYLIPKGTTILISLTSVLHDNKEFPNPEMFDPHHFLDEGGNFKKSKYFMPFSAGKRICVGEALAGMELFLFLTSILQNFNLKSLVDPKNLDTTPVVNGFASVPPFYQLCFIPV
# [27] = molecular target: Cytochrome P450 2C19 (Homo sapiens, UniProt P33261); test: Inhibition of CYP2C19 (unknown origin); assay type: ADME
# Cytochrome P450 2C19, sequence (P33261 whole entry): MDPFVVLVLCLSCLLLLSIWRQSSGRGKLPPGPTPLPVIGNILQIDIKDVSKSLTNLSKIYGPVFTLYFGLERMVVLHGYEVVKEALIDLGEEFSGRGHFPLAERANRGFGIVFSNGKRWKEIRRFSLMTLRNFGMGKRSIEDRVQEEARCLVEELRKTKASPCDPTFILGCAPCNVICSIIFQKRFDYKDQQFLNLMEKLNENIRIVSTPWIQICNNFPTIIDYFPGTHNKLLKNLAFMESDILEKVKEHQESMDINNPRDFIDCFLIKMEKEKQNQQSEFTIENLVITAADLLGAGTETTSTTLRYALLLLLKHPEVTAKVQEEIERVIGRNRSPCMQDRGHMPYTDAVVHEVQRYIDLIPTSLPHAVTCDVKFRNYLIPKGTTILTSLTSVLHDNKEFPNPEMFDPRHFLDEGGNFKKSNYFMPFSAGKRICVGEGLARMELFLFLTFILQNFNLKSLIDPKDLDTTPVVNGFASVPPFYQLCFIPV
# [28] = molecular target: Cytochrome P450 2D6 (Homo sapiens, UniProt P10635); test: Inhibition of CYP2D6 (unknown origin); assay type: ADME
# Cytochrome P450 2D6, sequence (P10635 whole entry): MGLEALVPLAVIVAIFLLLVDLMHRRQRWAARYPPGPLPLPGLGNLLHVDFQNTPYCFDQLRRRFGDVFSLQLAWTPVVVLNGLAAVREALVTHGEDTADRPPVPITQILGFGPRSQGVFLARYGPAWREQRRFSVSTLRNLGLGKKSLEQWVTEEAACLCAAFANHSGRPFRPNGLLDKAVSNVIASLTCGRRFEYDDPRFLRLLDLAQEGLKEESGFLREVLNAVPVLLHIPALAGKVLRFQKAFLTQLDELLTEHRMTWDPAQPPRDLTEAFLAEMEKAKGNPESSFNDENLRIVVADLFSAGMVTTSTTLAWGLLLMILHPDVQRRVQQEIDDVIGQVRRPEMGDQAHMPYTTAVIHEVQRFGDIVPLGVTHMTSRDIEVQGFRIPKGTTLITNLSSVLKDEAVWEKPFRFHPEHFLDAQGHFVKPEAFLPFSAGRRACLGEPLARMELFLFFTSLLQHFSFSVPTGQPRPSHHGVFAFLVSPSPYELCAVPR
# [29] = molecular target: Cytochrome P450 3A4 (Homo sapiens, UniProt P08684); test: Inhibition of CYP3A4 (unknown origin); assay type: ADME
# Cytochrome P450 3A4, sequence (P08684 whole entry): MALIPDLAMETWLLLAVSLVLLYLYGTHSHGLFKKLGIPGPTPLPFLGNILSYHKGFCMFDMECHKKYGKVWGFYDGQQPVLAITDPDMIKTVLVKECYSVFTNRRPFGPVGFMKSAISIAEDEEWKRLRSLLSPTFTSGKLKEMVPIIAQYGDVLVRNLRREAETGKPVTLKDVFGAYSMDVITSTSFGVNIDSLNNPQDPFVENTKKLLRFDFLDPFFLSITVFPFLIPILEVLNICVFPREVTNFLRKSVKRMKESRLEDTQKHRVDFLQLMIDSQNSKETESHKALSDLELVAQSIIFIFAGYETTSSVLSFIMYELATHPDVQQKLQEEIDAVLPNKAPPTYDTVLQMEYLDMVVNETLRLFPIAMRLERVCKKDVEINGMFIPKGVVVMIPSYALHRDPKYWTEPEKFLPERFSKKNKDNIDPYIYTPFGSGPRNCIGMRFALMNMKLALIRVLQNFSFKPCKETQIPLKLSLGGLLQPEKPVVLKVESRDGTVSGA
# [30] = molecular target: T4, Voltage-gated inwardly rectifying potassium channel KCNH2 (Homo sapiens, UniProt Q12809); test: Inhibition of [3H]-astemizole binding to human ERG
# T4 sequence (Q12809 whole entry): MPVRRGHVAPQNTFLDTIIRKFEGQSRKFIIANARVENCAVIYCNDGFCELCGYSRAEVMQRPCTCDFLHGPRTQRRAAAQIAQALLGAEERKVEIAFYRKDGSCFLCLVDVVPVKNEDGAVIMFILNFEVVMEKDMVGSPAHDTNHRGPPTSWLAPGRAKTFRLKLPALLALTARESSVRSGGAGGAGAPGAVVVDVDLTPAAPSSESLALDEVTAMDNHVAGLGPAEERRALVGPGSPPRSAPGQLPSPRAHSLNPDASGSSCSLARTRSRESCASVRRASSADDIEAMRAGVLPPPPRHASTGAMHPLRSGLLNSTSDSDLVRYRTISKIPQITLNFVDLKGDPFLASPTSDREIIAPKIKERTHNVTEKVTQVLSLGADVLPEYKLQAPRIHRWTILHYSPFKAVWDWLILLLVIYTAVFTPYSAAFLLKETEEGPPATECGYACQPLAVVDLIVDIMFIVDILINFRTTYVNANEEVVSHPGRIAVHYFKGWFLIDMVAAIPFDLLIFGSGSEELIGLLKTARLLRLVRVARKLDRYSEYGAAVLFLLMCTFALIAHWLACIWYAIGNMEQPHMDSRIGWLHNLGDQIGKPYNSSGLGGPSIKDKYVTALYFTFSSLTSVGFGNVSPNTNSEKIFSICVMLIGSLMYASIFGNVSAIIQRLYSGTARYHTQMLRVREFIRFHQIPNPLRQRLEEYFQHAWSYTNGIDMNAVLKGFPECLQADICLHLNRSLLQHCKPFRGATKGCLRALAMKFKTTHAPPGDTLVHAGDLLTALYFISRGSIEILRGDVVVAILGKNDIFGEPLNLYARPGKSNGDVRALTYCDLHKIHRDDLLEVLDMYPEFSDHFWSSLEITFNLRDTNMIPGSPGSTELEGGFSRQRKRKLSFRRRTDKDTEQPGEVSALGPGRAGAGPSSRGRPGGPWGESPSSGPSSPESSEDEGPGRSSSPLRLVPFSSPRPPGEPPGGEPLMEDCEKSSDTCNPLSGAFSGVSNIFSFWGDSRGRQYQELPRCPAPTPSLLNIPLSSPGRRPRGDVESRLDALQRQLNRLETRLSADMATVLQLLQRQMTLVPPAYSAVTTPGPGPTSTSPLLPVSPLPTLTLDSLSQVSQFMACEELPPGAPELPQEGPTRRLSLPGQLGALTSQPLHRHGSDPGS
# [31] = molecular target: T4, Voltage-gated inwardly rectifying potassium channel KCNH2; test: Inhibition of human ERG by patch-clamp method
# [32] = system: HepG2; test: Cytotoxicity against human HepG2 cells up to 1000 uM; assay type: cell-based
# Outline: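 Essential Cell Function panel in live HepG2 cells, measuring several cellular parameters.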
# [33] = system: Salmonella typhimurium; test: Mutagenicity in Salmonella typhimurium in presence of liver S9 fraction by Ames test; assay type: toxicity, organism-based; conditions: salmonella enterica subsp. enterica serovar typhimurium
# [34] = system: Salmonella typhimurium; test: Mutagenicity in Salmonella typhimurium in absence of liver S9 fraction by Ames test; assay type: toxicity, organism-based; conditions: salmonella enterica subsp. enterica serovar typhimurium
# [35] = system: Rattus norvegicus; test: Toxicity in Sprague-Dawley rat assessed as change in core body temperature up to 100 mg/kg, po measured after 60 mins by rectal probe method; assay type: organism-based; conditions: in vivo, 1 h
# [36] = system: Rattus norvegicus; test: Acute toxicity in Sprague-Dawley rat assessed as lethargy at 300 mg/kg, po administered for 14 days measured on day 1 during compound dosing; assay type: organism-based; conditions: in vivo, 336 h
# Outline: (§1)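 Male and female Sprague-Dawley rats in a 14-day dose-range-finding toxicity study with oral dose groups of 0, 30, 100 and 300 mg/kg. Animals were watched for clinical signs such as lethargy over the dosing period.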
# [37] = system: Rattus norvegicus; test: Acute toxicity in Sprague-Dawley rat assessed as lethargy at 300 mg/kg, po administered for 14 days measured on day 2 to 14 during compound dosing; assay type: organism-based; conditions: in vivo, 336 h; outline: as §1
# [38] = system: Rattus norvegicus; test: Acute toxicity in Sprague-Dawley rat assessed as hematological changes at 30 to 300 mg/kg, po administered for 14 days measured during compound dosing; assay type: organism-based; conditions: in vivo, 336 h
# [39] = system: Rattus norvegicus; test: Acute toxicity in Sprague-Dawley rat assessed as histopathological abnormalities at 30 to 300 mg/kg, po administered for 14 days measured during compound dosing; assay type: organism-based; conditions: in vivo, 336 h
# [40] = Stability of the compound; assay type: physicochemical
smiles,measurement,setting,value
CN1CC[C@]23c4c5ccc(O)c4O[C@H]2[C@@H](O)C=C[C@H]3[C@H]1C5 [MORPHINE],Activity,[1],Active
same,Activity,[2],Toxic
CC(C)(C)[C@@H](CO)NC(=O)c1nn(-c2c[n+]([O-])ccn2)c2c1C[C@@H]1C[C@H]21 [OLORINAB],Emax,[3],106%
same,EC50,[4],0.0076 µM
same,Emax,[5],100%
same,EC50,[6],10 to 30 µM
same,Activity,[7],106%
same,half-life,[8],> 1 h
same,half-life,[9],> 1 h
same,half-life,[10],> 1 h
same,Kp at 2 h,[11],0.04
same,fraction unbound,[12],0.1 to 0.2
same,fraction unbound,[13],0.1 to 0.2
same,fraction unbound,[14],0.1 to 0.2
same,fraction unbound,[15],0.1 to 0.2
same,fraction unbound,[16],0.1 to 0.2
same,ED50,[17],2.3 mg/kg
same,inhibition (INH),[18],Non-Toxic
same,Activity,[19],inactive
same,Activity,[20],inactive
same,Activity,[21],inactive
same,Activity,[22],inactive
same,Activity,[23],Active
same,solubility thermodynamic,[24],2000 µg/mL
same,IC50,[25],> 50 µM
same,IC50,[26],> 50 µM
same,IC50,[27],> 50 µM
same,IC50,[28],> 50 µM
same,IC50,[29],> 50 µM
same,IC50,[30],> 30 µM
same,IC50,[31],> 30 µM
same,Activity,[32],Non-Toxic
same,Activity,[33],Non-Toxic
same,Activity,[34],Non-Toxic
same,Activity,[35],Non-Toxic
same,Activity,[36],Toxic
same,Activity,[37],Non-Toxic
same,Activity,[38],Non-Toxic
same,Activity,[39],Non-Toxic
same,Stability,[40],Stable
